Experimental data published in paper PMC2843818 (Bioorganic & medicinal chemistry letters, 2010).
Values belong to the molecule of their own block, whether it stands above or below them.

Legend:
hS1P1 [1] = target: T1, hS1P1 (Homo sapiens, UniProt P21453); experiment: Calcium mobilization Gi assay, S1P1; type: cell-based; details: for EC50 S1P1: calcium mobilization Gi assay, whole cell
human S1P3 = human S1P3 (Homo sapiens, UniProt Q99500); experiment: Calcium mobilization Gi assay, S1P3; type: cell-based; details: for EC50 S1P3: calcium mobilization Gi assay, whole cell
hS1P1 [2] = target: T1, hS1P1; experiment: Calcium mobilization Gq assay, S1P1; type: cell-based; details: for EC50 S1P1: calcium mobilization Gq assay, whole cell
lymphopenia = experiment: Mouse lymphopenia; type: in vivo; details: for duration of sustained lymphopenia: mouse PK/PD study
In short: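 Mouse PK/PD study with single doses of test compound at 1 or 2 mg/kg. Lymphopenia was followed over time to find how long it lasted. Pharmacokinetics were measured in parallel: oral bioavailability, half-life, clearance, volume, and percent in vivo phosphorylation.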

Chain of human S1P3 (Q99500 whole entry): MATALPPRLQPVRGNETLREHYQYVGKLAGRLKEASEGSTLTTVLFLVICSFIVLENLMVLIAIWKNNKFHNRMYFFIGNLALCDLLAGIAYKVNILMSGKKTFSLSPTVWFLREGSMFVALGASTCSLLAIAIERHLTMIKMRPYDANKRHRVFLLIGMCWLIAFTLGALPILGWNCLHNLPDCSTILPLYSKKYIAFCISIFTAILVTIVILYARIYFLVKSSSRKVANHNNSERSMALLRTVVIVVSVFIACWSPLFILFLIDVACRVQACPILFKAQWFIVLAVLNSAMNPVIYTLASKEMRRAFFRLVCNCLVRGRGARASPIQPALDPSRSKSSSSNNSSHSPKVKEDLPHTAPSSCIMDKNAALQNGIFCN
T1 sequence (P21453 whole entry): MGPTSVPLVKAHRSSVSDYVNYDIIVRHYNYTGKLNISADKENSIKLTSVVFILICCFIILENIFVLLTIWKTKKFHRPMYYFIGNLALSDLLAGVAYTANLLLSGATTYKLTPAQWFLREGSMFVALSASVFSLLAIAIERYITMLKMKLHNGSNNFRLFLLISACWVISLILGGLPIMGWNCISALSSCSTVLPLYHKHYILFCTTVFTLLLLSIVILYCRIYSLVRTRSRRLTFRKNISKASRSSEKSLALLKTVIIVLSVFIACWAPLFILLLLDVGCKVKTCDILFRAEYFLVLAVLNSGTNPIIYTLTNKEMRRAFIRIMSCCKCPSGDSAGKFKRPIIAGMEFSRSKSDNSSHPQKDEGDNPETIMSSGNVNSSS

fold less potent at S1P1 than (S)-FTY720-P (hS1P1 [1]; Gi assay): 6 fold
fold less potent at S1P3 than (S)-FTY720-P (human S1P3; Gi assay): 2 fold
SMILES: CCCCCCCCc1ccc2c(c1)CC[C@@H](C(N)(CO)COP(=O)(O)O)C2 (single isomer, unassigned) [(2’R)-3-P isomer 1]

EC50 S1P3 (human S1P3): not active
SMILES: CCCCCCCCc1ccc2c(c1)CC[C@@H](C(N)(CO)COP(=O)(O)O)C2 (single isomer, unassigned) [(2’R)-3-P isomer 2]

EC50 S1P1 (hS1P1 [2]): very active
SMILES: CCCCCCCCc1ccc2c(c1)CC[C@@H]([C@@](C)(N)COP(=O)(O)O)C2 [(2R, 2’R)-6]

SMILES: CCCCCCCCc1ccc2c(c1)CC[C@H]([C@@](C)(N)CO)C2 [(2R, 2’S)-5, (−)-(R)-2-amino-2-((S)-6-octyl-1,2,3,4-tetrahydronaphthalen-2-yl) propan-1-ol]
duration of sustained lymphopenia (lymphopenia; 1 mg/kg dose): one-week

selectivity of S1P1 over S1P3 (hS1P1 [2]; Gq assay, compared to FTY720): moderate selectivity
EC50 S1P1 (hS1P1 [2]): very active
SMILES: CCCCCCCCc1ccc2c(c1)CC[C@H]([C@@](C)(N)COP(=O)(O)O)C2 [(2R, 2’S)-6]

SMILES: CCCCCCCCc1ccc2c(c1)CC[C@@H]([C@](C)(N)CO)C2 [(2S, 2’R)-5]
ED50 (lymphopenia; Mus musculus, read-out: Mouse Lymphopenia ED50): > 5 mg/kg
Mouse Lymphopenia ED50 (lymphopenia): not active

S1P1/S1P3 selectivity (hS1P1 [1]; Gi assay): great S1P1/S1P3 selectivity
EC50 S1P1 (hS1P1 [1]): significantly less active
EC50 S1P3 (human S1P3): no activity
SMILES: CCCCCCCCc1ccc2c(c1)CC[C@@H]([C@](C)(N)COP(=O)(O)O)C2 [(2S, 2’R)-6]

SMILES: CCCCCCCCc1ccc2c(c1)CC[C@H]([C@](C)(N)CO)C2 [(2S, 2’S)-5]
Mouse Lymphopenia ED50 (lymphopenia): not active

S1P1/S1P3 selectivity (hS1P1 [1]; Gi assay): great S1P1/S1P3 selectivity
EC50 S1P1 (hS1P1 [1]): significantly less active
EC50 S1P3 (human S1P3): no activity
EC50 S1P1 (hS1P1 [2]): not active
SMILES: CCCCCCCCc1ccc2c(c1)CC[C@H]([C@](C)(N)COP(=O)(O)O)C2 [(2S, 2’S)-6]

SMILES: CCCCCCCCc1ccc2c(c1)CC[C@@H](C(N)(CO)CO)C2 [(2’R)-3]
duration of sustained lymphopenia (lymphopenia; 2 mg/kg dose): 72 h

EC50 S1P3 (human S1P3): not active
EC50 S1P1 (hS1P1 [2]): not active
SMILES: CCCCCCCCc1ccc(CC[C@@](N)(CO)COP(=O)(O)O)cc1 [(R)-FTY720-P, reference compound]
